Experimental data collected from several papers.
Lines come from different studies, so protocols differ.
Target: Misshapen-like kinase 1 (MINK1, Homo sapiens, UniProt Q8N4C8)

`FC(F)(F)c1ccc2c(c1)nc(-c1cccnc1)n2C1CC1` gave a remaining binding of 100% (cell-free assay; competition with immobilised ligand; 1 µM).
`O=C(NCCCN1CCOCC1)c1ccc(Nc2ncc(Cl)c(-c3ccc(Cl)s3)n2)cc1` gave a remaining binding of 20% (binding; competition with immobilised ligand; 1 µM).
The remaining binding of `CNCc1ccccc1-c1csc([C@H](C)Nc2nc(C)nc3cc(OC)c(OC)cc23)c1` is reported as 88% (cell-free assay; competition with immobilised ligand; 1 µM).
The remaining binding of `N[C@H]1CCN(c2nccc(-c3cnn4ncccc34)n2)C1` is reported as 100% (binding; 1 µM).
The remaining binding of `C[C@H](c1cccc(C#N)c1)n1cc(Cl)cc(C(N)=O)c1=N` is reported as 88% (cell-free assay; competition with immobilised ligand; 1 µM).
`c1cncc(-c2cccc(Nc3nccc(NC4CCCCC4)n3)c2)c1` has a remaining binding of 4.8% (binding; competition with immobilised ligand; 10 µM).
`CN(CCCC(F)(F)F)c1nccc(-c2cnn3ncccc23)n1` gave a remaining binding of 100% (binding; 1 µM).
The remaining binding of `O=C(NCCCN1CCOCC1)c1ccc(Nc2nccc(-c3cc4ccccc4s3)n2)cc1` is reported as 46% (binding; competition with immobilised ligand; 1 µM).
For `C[C@@H]1CCN(c2nccc(-c3cnn4ncccc34)n2)C1`, the remaining binding was 74% (binding; 1 µM).
For `Cc1cnc(Nc2ccc(C(=O)N3CCC(N4CCCC4)CC3)cc2)nc1-c1cc2ccccc2s1`, the remaining binding was 40% (binding; competition with immobilised ligand; 1 µM).
`O=C(NCC1CCOCC1)c1n[nH]cc1NC(=O)c1c(F)cccc1F` gave a remaining binding of 77% (binding; competition with immobilised ligand; 1 µM).
The remaining binding of `CN(C)c1nccc(-c2cnc3ncccn23)n1` is reported as 82% (binding; 1 µM).
For `O=C(NC[C@@H]1[C@H]2CN(C(=O)OCc3cc(C(F)(F)F)cc(C(F)(F)F)c3)C[C@@H]12)c1ccc2[nH]nnc2c1`, the remaining binding was 72% (cell-free assay; competition with immobilised ligand; 1 µM).
For `FC(F)(F)Oc1cccc(-c2cnc3ccc(-c4ccncc4)nn23)c1`, the remaining binding was 7.2% (binding; competition with immobilised ligand; 5 µM).
`COc1cnc(Nc2cccc(S(N)(=O)=O)c2)nc1N1CCN(c2ccccc2)C(=O)C1` has a remaining binding of 78% (binding; competition with immobilised ligand; 1 µM).
The remaining binding of `CN(C)C(=O)Cn1cc(-c2nc([C@@](C)(c3ccc(-c4cnc(N)nc4)cc3)C3CC3)no2)cn1` is reported as 85% (cell-free assay; competition with immobilised ligand; 1 µM).
`CC1CCCN1c1nccc(-c2cnn3ncccc23)n1` (stereo not shown) has a remaining binding of 90% (binding; 1 µM).
`CC(C)(O)c1cncc(-c2nc3ccc(F)cc3n2C2CC2)c1` has a remaining binding of 100% (cell-free assay; competition with immobilised ligand; 1 µM).
`CN(C)c1ncc(F)c(-c2cnn3ncccc23)n1` has a remaining binding of 80% (binding; 1 µM).
For `C[C@@H](c1ccc(-n2cnc3c(N)ncnc32)cc1)N1CCc2nn(C)c(Cc3ccccc3)c2C1=O`, the remaining binding was 88% (binding; competition with immobilised ligand; 0.1 µM).
`N#Cc1ccc(Nc2ccc3[nH]c(=O)[nH]c3c2)c(Cl)c1` has a remaining binding of 91% (cell-free assay; competition with immobilised ligand; 1 µM).
`CN(c1nccc(-c2cnn3ncccc23)n1)C1CC1` gave a remaining binding of 100% (binding; 1 µM).
